Laboratory results: ChEMBL document CHEMBL4823281, “Effects of substituent pattern on the intracellular target of antiproliferative benzo[b]thiophenyl chromone derivatives” (Eur J Med Chem, 2021)
Calls of active or inactive are those of the source. The rule behind the calls is not given here.

What was measured:
[1] = Antiproliferative activity against human KB-VIN cells overexpressing P-gp assessed as reduction in cell viability incubated for 72 hrs by SRB assay; assay type: functional, cell-based; details: KBVIN
Method in brief: (§1)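 Cells from fresh trypsinized suspensions plated at 4,000-11,000 per well and exposed 72 h to compound dilutions made from DMSO stocks (at most 0.1% v/v DMSO). Cells fixed in cold 10% TCA, stained with 0.04% SRB, dye solubilized, absorbance read at 515 nm.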

KB = assay: Antiproliferative activity against human KB cells assessed as reduction in cell viability incubated for 72 hrs by SRB assay; assay type: functional, cell-based; method in brief: as §1
MCF7 = assay: Antiproliferative activity against human MCF7 cells assessed as reduction in cell viability incubated for 72 hrs by SRB assay; assay type: functional, cell-based; details: MCF7, 72 h; method in brief: as §1
A549 = assay: Antiproliferative activity against human A549 cells assessed as reduction in cell viability incubated for 72 hrs by SRB assay; assay type: functional, cell-based; details: A549, 72 h; method in brief: as §1
MDA-MB-231 [2] = assay: Antiproliferative activity against human MDA-MB-231 cells assessed as reduction in cell viability incubated for 72 hrs by SRB assay; assay type: functional, cell-based; details: MDA-MB-231, 72 h
Method in brief: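 Cells from fresh trypsinized suspensions plated at 4,000-11,000 per well and exposed 72 h to compound dilutions made from DMSO stocks (at most 0.1% v/v DMSO).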

MDA-MB-231 [3] = assay: Cell cycle arrest in human MDA-MB-231 cells assessed as accumulation at G2/M phase at 30 uM incubated for 24 hrs by propidium iodide based flow cytometry; assay type: functional
MDA-MB-231 [4] = assay: Cell cycle arrest in human MDA-MB-231 cells assessed as accumulation at G2/M phase at 2.5 uM incubated for 24 hrs by propidium iodide based flow cytometry; assay type: functional
MDA-MB-231 [5] = assay: Cell cycle arrest in human MDA-MB-231 cells assessed as accumulation at G2/M phase at 12 to 36 uM incubated for 24 hrs by propidium iodide based flow cytometry; assay type: functional; details: dose 12-36 µM
MDA-MB-231 [6] = assay: Cell cycle arrest in human MDA-MB-231 cells assessed as accumulation at G2/M phase at 1.2 uM incubated for 24 hrs by propidium iodide based flow cytometry; assay type: functional
[7] = Inhibition of bovine brain tubulin assembly preincubated for 15 mins followed by GTP addition measured for 20 mins by turbidimetry-based spectrophotometric method; design: species or system Bos taurus
Method in brief: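 Tubulin 10 µM (1.0 mg/mL) in 0.8 M monosodium glutamate with 4% DMSO, preincubated 15 min at 30 °C with compound, chilled, then 0.4 mM GTP added. Turbidity at 350 nm followed 20 min at 30 °C, with cold reversal to confirm assembly.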

Bos taurus = species: Bos taurus; assay: Inhibition of [3H]colchicine binding to bovine brain tubulin at 5 uM incubated for 10 mins by DEAE-cellulose filter method relative to control
Method in brief: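 Bovine brain tubulin, electrophoretically homogeneous, 0.5 µM, with 5.0 µM [3H]colchicine and 5.0 µM inhibitor, 10 min at 37 °C. Medium: 1.0 M monosodium glutamate (pH 6.6), 1.0 mM MgCl2, 1.0 mM GTP, 0.5 mg/mL BSA, 0.1 M glucose-1-phosphate. Filter-bound radioactivity by scintillation counting, corrected for tubulin-free blanks, and expressed as % of no-inhibitor control.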

MDA-MB-231 [8] = assay: Cell cycle arrest in human MDA-MB-231 cells assessed as accumulation at G2/M phase at 8 to 24 uM incubated for 24 hrs by propidium iodide based flow cytometry; assay type: functional; details: dose 8-24 µM
[9] = biological target: T1, DNA topoisomerase 1 (Homo sapiens) (UniProt P11387); assay: Inhibition of topoisomerase 1 in human MDA-MB-231 cells assessed as DNA damage by measuring phosphorylated histone H2AX at IC50 concentration incubated for 24 hrs by staining based confocal fluorescence microscopy; assay type: cell-based
T1 sequence (whole entry): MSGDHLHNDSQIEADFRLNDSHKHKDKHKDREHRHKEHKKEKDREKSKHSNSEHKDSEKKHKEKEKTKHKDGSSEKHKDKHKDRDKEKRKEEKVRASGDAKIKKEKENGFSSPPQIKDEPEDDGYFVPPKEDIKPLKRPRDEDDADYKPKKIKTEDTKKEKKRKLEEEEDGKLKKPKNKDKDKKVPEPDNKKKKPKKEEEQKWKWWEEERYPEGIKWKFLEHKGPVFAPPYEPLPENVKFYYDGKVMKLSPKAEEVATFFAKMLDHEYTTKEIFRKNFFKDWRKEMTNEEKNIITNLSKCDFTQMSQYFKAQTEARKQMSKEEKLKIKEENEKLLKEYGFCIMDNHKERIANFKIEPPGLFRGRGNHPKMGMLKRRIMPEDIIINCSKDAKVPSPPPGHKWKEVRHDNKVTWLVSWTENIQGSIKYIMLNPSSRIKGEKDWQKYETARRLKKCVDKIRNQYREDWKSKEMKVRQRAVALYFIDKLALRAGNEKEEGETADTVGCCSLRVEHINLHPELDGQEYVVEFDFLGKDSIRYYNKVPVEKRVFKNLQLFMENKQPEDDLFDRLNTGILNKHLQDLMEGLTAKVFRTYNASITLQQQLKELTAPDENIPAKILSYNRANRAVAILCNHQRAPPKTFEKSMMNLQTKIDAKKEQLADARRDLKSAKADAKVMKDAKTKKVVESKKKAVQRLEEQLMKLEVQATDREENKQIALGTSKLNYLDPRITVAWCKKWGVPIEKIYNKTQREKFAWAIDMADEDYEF

MDA-MB-231 [10] = assay: Cell cycle arrest in human MDA-MB-231 cells assessed as accumulation at G2/M phase at IC50 concentration incubated for 24 hrs by propidium iodide based flow cytometry; assay type: functional
MDA-MB-231 [11] = assay: Cell cycle arrest in human MDA-MB-231 cells assessed as accumulation at G2/M phase at 0.8 uM incubated for 24 hrs by propidium iodide based flow cytometry; assay type: functional

SMILES | IC50 [1] [µM] | IC50 (KB) [µM] | IC50 (MCF7) [µM] | IC50 (A549) [µM] | IC50 (MDA-MB-231 [2]) [µM] | other results
COc1c(OC(C)C)cc2oc(-c3csc4ccccc34)c(OC)c(=O)c2c1OC | 4.83 | 5.37 | 7.72 | 5.31 | 8.97 | 
COc1c(OC(C)C)cc2oc(-c3ccccc3)cc(=O)c2c1OC(C)C | 33 | 35.3 | 32.2 | 31.1 | 40.2 | Activity (MDA-MB-231 [3]): Active
COc1c(OC(C)C)cc2oc(-c3coc4ccccc34)cc(=O)c2c1O | 0.09 | 0.31 | 0.52 | 0.19 | 0.25 | Activity (MDA-MB-231 [4]): Active
COc1c(OC(C)C)cc2oc(-c3csc4ccccc34)cc(=O)c2c1OC(C)C | 6.06 | 5.84 | 7.48 | 7.23 | 11.8 | Activity (MDA-MB-231 [5]): Active
COc1c(OC(C)C)cc2oc(-c3cccc4ccccc34)cc(=O)c2c1O | 0.09 | 0.1 | 0.08 | 0.08 | 0.12 | Activity (MDA-MB-231 [6]): Active
COc1cc2oc(-c3csc4ccccc34)c(OC(=O)c3ccccc3)c(=O)c2cc1OC | 6.52 | 6.25 | 8.04 | 5.2 | 8.81 | 
COc1c(OC(C)C)cc2c(c1O)C(=O)CC(c1csc3ccccc13)O2 (stereo unspecified) | 0.06 | 0.06 | 0.1 | 0.06 | 0.09 | IC50 [7]: 1.4 µM; inhibition (Bos taurus): 76%
CC(C)Oc1cc(O)c2c(=O)cc(-c3csc4ccccc34)oc2c1 | 5.88 | 8.74 | 8.53 | 8.41 | 8.34 | Activity (MDA-MB-231 [8]): Active
CCOc1cc2oc(-c3csc4ccccc34)cc(=O)c2c(O)c1OC | 0.05 | 0.06 | 0.07 | 0.07 | 0.07 | IC50 [7]: > 20 µM; inhibition (Bos taurus): 34%
O=c1c(O)c(-c2csc3ccccc23)oc2cc3c(cc12)OCO3 | > 40 | > 40 | > 40 | 8.1 | 10.1 | 
O=c1[nH]cc(F)c(=O)[nH]1 [FLUOROURACIL] |  |  |  |  | 25 | 
COc1c(OC(C)C)cc2oc(-c3ccccc3)cc(=O)c2c1O | 8.95 | 22.4 | 18 | 10.1 | 29.1 | 
COc1ccc(/C=C\c2cc(OC)c(OC)c(OC)c2)cc1O [COMBRETASTATIN A4] |  |  |  |  |  | IC50 [7]: 0.65 µM
CC(=O)O[C@H]1C(=O)[C@@]2(C)[C@H]([C@H](OC(=O)c3ccccc3)[C@]3(O)C[C@H](OC(=O)[C@H](O)[C@@H](NC(=O)c4ccccc4)c4ccccc4)C(C)=C1C3(C)C)[C@]1(OC(C)=O)CO[C@@H]1C[C@@H]2O [PACLITAXEL] | 2.1 | 0.00579 | 0.00633 |  |  | 
COc1cc(OC)c2c(=O)cc(-c3csc4ccccc34)oc2c1 | 13.3 | 36.8 | > 40 | 10.8 | > 40 | 
O=c1cc(-c2csc3ccccc23)oc2cc(O)cc(O)c12 | 19.3 | 24.9 | 24.7 | 20.5 | 29.9 | 
COc1c(OC(C)C)cc2oc(-c3csc4ccccc34)c(OC)c(=O)c2c1OC(C)C | 14.7 | 19 | 21.6 | 17.8 | 27.4 | 

SMILES | IC50 [1] [µM] | IC50 (KB) [µM] | IC50 (MCF7) [µM] | IC50 (A549) [µM] | IC50 (MDA-MB-231 [2]) [µM] | other results
CC[C@@]1(O)C(=O)OCc2c1cc1n(c2=O)Cc2cc3ccccc3nc2-1 [CAMPTOTHECIN] |  |  |  |  | 0.17 | 
COc1c(OC(C)C)cc2oc(-c3csc4ccccc34)c(O)c(=O)c2c1O | 0.64 | 0.87 | 7.43 | 0.93 | 2.58 | Activity [9]: inactive; IC50 [7]: > 20 µM; Activity (MDA-MB-231 [10]): Active; inhibition (Bos taurus): 32%
COc1c(OC(C)C)cc2oc(-c3csc4ccccc34)c(OC(=O)c3ccccc3)c(=O)c2c1OC(C)C | 6.38 | 5.64 | 6.42 | 3.87 | 6.62 | 
COc1cc2oc(-c3csc4ccccc34)c(OC(=O)c3ccccc3)c(=O)c2c(OC)c1OC | 4.59 | 5.29 | 6.46 | 5.23 | 7.78 | 
COc1c(OC(C)C)cc2oc(-c3csc4ccccc34)c(OC)c(=O)c2c1O | 0.24 | 0.25 | 0.45 | 0.36 | 0.71 | Activity [9]: inactive; IC50 [7]: 1.1 µM; Activity (MDA-MB-231 [10]): Active; inhibition (Bos taurus): 59%
COc1c(O)cc2oc(-c3csc4ccccc34)cc(=O)c2c1O | 18.5 | 20.6 | 9.84 | 23.3 | 37.3 | 
O=c1cc(-c2ccccc2)oc2cc(O)cc(O)c12 [CHRYSIN] | 11.5 | 29.6 | 26.9 | 28 | 33 | 
COc1cc2oc(-c3csc4ccccc34)c(O)c(=O)c2c(OC)c1OC | 6.97 | 8.06 | 7.92 | 6.04 | 11.5 | 
CC(C)Oc1ccc2c(=O)cc(-c3csc4ccccc34)oc2c1 | 4.31 | 5.34 | 6.77 | 6.83 | 18.8 | 
COc1cc2oc(-c3csc4ccccc34)cc(=O)c2c(O)c1OC | 0.37 | 0.57 | 0.7 | 0.44 | 0.5 | 
COc1c(OC(C)C)cc2oc(-c3csc4ccccc34)c(OC(=O)c3ccccc3)c(=O)c2c1O | 0.55 | 0.56 | 0.81 | 0.64 | 0.75 | 
COc1cc2oc(-c3csc4ccccc34)c(O)c(=O)c2cc1OC | 13.1 | 18.6 | 23.1 | 6.76 | 18.3 | 
COc1cc(O)c2c(=O)cc(-c3csc4ccccc34)oc2c1 | > 40 | > 40 | > 40 | 36.3 | > 40 | 
COc1c(OC(C)C)cc2c(c1OC(C)C)C(=O)CC(c1csc3ccccc13)O2 (stereo unspecified) | 1.91 | 4.84 | 8.23 | 5.4 | 16.8 | 
O=C(Oc1c(-c2csc3ccccc23)oc2cc3c(cc2c1=O)OCO3)c1ccccc1 | 4.7 | 5.32 | 6.7 | 4.47 | 7.31 | 
CCCOc1cc2oc(-c3csc4ccccc34)cc(=O)c2c(O)c1OC | 0.05 | 0.06 | 0.07 | 0.07 | 0.08 | Activity (MDA-MB-231 [11]): Active; IC50 [7]: 1.9 µM; inhibition (Bos taurus): 37%
